Several values for one entry are separate records, joined by “and”; a condition that tells them apart may be missing. Identical values can stand only once.
Legend:
CD1 mice [1] = assay: AITC-induced spontaneous pain; format: in vivo, mouse; conditions: AITC 1 μg; for AITC-induced pain: 10 μg intraplantar; for AITC-induced nocifensive behaviors: 10 ng intraplantar
TRPA1 [2] = target: TRPA1 (Mus musculus, UniProt Q8BLA8); assay: Whole-cell patch clamp of AITC-induced TRPA1 currents in dissociated DRG neurons; format: cell-based; conditions: for Effect on TRPA1 currents: AITC (300 μM)-induced current; for IC50: read-out: TRPA1 IC50, TRPA1 current induced by AITC (300 μM), DRG neurons
CD1 mice [3] = assay: Capsaicin-induced spontaneous pain; format: in vivo, mouse; conditions: capsaicin 1 μg; for Capsaicin-induced pain: 10 μg intraplantar; for Capsaicin-induced nocifensive behaviors: 10 ng intraplantar
TRPV1 [4] = format: cell-based, mouse; conditions: capsaicin 1 μM
TRPV1 [5] = target: TRPV1 (Mus musculus, UniProt Q704Y3); format: cell-based; conditions: for IC50: read-out: TRPV1 IC50
TRPA1 [6] = assay: AITC-induced sEPSC frequency increase in lamina II neurons of spinal cord slices; format: cell-based, mouse; conditions: AITC 300 μM
In short: (§1)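 Transverse L4–L5 spinal cord slices (400–600 μm) from CD1 mice aged 4–6 weeks, perfused with Krebs solution gassed with 95% O2/5% CO2 at 37°C. Whole-cell sEPSCs recorded from lamina IIo neurons held at −70 mV with K-gluconate internal solution at pH 7.4. Signals filtered at 2 kHz and digitized at 5 kHz. Frequency ratio taken against pretreatment baseline, with AITC at […]; n = 5–9 neurons.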

[7] = system: C-fiber-evoked field potentials in the dorsal horn; assay: Spinal cord LTP of C-fiber-evoked field potentials in anesthetized mice; format: in vivo, mouse; conditions: 10 ng intrathecal, 2 h after LTP induction
In short: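 Mice under urethane (1.5 g/kg i.p.), laminectomy at T13–L1. Bipolar sciatic nerve stimulation; C-fiber field potentials recorded in ipsilateral L4–L5 dorsal horn at 100–300 μm depth. Test pulses (2× threshold, 0.5 ms) every 5 min for >40 min, then tetanus (5× threshold, 100 Hz, 1 s, four trains, 10 s apart). Test compound 10 ng i.t. via PE5 catheter 2 h post-induction; n = 5; two-way ANOVA.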

CD1 mice [8] = assay: Carrageenan-induced inflammatory pain; format: in vivo, mouse; conditions: 10 ng intraplantar
[9] = system: lamina II neurons of spinal cord slices; assay: Patch clamp of basal sEPSCs in lamina II neurons of spinal cord slices; format: cell-based, mouse; conditions: RvD2 alone, 1 ng/ml
In short: as §1

CD1 mice [10] = assay: Formalin test; format: in vivo, mouse; conditions: 0.01 ng intrathecal
CD1 mice [11] = assay: Rota-Rod test of motor function; format: in vivo, mouse; conditions: 10 ng i.t., naive animals
CD1 mice [12] = assay: CFA-induced persistent inflammatory pain; format: in vivo, mouse; conditions: 10 ng intrathecal, 3 days after CFA
[13] = system: lamina II neurons of spinal cord slices; assay: sEPSCs in spinal cord slices from CFA-inflamed mice; format: cell-based, mouse; conditions: 1 ng/ml; slices from CFA-inflamed mice (one day)
In short: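 CD1 mice received CFA intraplantar (20 μl, 1 mg/ml) and were sliced 1 d later. Slices were compared with ones from noninflamed mice. L4–L5 transverse slices (400–600 μm) were perfused with Krebs solution at 37°C. Whole-cell recording from lamina IIo neurons held at −70 mV. sEPSC frequency and amplitude measured with test compound at 1 ng/ml; n = 5 neurons.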

[14] = TRPV1 current induced by capsaicin (100 nM), DRG neurons
[15] = GDPβS 2.5 mM, 8 min, RvD2 1 ng/ml
[16] = PTX 0.5 μg/ml, 18 h, RvD2 1 ng/ml

Chain of TRPV1 (Mus musculus, UniProt Q704Y3) (Q704Y3 whole entry): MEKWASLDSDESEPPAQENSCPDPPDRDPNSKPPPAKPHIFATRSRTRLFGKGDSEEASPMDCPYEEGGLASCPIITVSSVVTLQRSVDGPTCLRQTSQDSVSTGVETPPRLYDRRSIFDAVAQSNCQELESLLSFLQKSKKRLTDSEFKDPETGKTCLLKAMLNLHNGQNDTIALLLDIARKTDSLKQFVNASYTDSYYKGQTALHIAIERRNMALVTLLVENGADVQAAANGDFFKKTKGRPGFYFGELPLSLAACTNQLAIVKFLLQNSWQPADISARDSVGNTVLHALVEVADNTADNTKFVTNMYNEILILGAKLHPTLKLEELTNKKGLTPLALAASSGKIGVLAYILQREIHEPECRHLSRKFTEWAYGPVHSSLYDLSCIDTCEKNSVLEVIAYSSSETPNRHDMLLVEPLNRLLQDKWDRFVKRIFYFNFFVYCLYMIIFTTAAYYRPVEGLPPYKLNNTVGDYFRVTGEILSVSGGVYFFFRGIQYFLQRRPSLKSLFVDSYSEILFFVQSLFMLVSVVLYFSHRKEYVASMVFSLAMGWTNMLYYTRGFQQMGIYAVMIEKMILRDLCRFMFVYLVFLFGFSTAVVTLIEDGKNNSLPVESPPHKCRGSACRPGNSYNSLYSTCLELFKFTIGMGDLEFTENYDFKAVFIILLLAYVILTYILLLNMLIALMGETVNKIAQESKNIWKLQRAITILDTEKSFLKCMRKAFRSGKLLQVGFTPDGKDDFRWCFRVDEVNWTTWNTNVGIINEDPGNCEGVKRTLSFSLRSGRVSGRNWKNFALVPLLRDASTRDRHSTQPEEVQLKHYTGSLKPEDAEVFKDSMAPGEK
Chain of TRPA1 (Mus musculus, UniProt Q8BLA8) (Q8BLA8 whole entry): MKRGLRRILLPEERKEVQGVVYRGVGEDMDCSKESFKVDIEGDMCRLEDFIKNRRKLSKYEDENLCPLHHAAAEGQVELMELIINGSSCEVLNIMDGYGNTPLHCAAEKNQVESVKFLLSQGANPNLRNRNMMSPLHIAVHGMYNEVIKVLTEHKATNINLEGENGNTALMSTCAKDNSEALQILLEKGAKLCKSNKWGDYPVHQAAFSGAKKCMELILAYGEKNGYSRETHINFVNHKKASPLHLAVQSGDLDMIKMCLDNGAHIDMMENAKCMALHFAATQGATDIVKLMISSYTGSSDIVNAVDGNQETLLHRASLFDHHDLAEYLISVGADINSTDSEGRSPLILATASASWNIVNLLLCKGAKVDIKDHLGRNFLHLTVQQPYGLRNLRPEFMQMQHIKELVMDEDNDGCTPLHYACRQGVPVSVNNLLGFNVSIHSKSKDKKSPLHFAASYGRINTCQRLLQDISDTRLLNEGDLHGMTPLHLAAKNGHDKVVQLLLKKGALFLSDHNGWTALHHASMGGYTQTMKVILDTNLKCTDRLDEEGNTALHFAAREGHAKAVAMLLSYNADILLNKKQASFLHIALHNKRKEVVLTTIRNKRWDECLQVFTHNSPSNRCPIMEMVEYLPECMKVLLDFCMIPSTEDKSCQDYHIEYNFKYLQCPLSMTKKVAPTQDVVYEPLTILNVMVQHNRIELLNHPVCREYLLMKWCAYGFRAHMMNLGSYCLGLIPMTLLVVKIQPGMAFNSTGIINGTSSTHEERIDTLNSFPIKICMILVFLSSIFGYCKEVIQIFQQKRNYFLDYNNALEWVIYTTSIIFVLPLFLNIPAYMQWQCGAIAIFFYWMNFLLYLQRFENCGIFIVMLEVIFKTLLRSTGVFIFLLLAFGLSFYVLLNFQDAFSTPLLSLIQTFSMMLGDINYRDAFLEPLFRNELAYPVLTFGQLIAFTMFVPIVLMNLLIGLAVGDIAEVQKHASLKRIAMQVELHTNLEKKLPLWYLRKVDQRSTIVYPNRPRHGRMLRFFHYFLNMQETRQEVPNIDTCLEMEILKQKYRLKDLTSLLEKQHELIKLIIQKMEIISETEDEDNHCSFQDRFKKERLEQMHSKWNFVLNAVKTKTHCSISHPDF

SMILES: CC/C=C\C/C=C\C/C=C\C/C=C\C/C=C\CCCC(=O)O [EPA, eicosapentaenoic acid, reference compound]
- AITC-induced pain (CD1 mice [1]): but not AITC-induced pain
- Effect on TRPA1 currents (TRPA1 [2]): without affecting
- Capsaicin-induced pain (CD1 mice [3]): inhibited

SMILES: CC[C@@H](O)/C=C/C=C\C[C@@H](O)/C=C/C=C/C=C\[C@@H](O)CCCC(=O)O [RvE1, Resolvin E1]
- Effect on TRPA1 currents (TRPA1 [2]): did not inhibit
- Capsaicin-induced nocifensive behaviors (CD1 mice [3]): selectively inhibited
- Capsaicin-induced sEPSC frequency increase (TRPV1 [4]; 1 ng/ml): selectively inhibited

SMILES: CC/C=C\C[C@H](O)/C=C/C=C\C=C\C=C\[C@@H](O)[C@@H](O)C/C=C\CCC(=O)O [RvD1, Resolvin D1]
- AITC-induced nocifensive behaviors (CD1 mice [1]): selectively inhibited
- Effect on TRPV1 currents (TRPV1 [5]; even at high concentrations): no effect
- IC50 (TRPV1 [5]; [14]): > 26.6 nM
- IC50 (TRPA1 [2]): 9 nM and 8.5 nM
- AITC-induced sEPSC frequency increase (TRPA1 [6]; 10 ng/ml): selectively inhibited

SMILES: CC/C=C\C[C@H](O)[C@H](O)/C=C/C=C/C=C\C=C\[C@@H](O)C/C=C\CCC(=O)O [RvD2, Resolvin D2]
- LTP of C-fiber-evoked field potentials [7]: completely reversed
- CRG-induced heat hyperalgesia (CD1 mice [8]): largely prevented
- CRG-induced mechanical allodynia (CD1 mice [8]): largely prevented
- CRG-induced paw edema (CD1 mice [8]; data not shown): reduced
- AITC-induced nocifensive behaviors (CD1 mice [1]): significantly reduced
- Basal sEPSC amplitude [9]: altered neither
- Basal sEPSC frequency [9]: altered neither
- Antinociceptive action in formalin test (CD1 mice [10]): significant antinociceptive action
- Inhibition of TRPV1 current under intracellular GDPβS (TRPV1 [5]; [15]): completely blocked
- Effect on TRPV1 current after pertussis toxin pretreatment (TRPV1 [5]; [16]): could not alter
- TRPV1 IC50 expressed (TRPV1 [5]; [14]): 0.04 ng/mL
- IC50 (TRPV1 [5]; [14]): 0.1 ± 0.01 nM
- Inhibition of TRPA1 current under intracellular GDPβS (TRPA1 [2]; [15]): completely blocked
- Effect on TRPA1 current after pertussis toxin pretreatment (TRPA1 [2]; [16]): could not alter
- IC50 (TRPA1 [2]): 2 nM and 2.1 nM
- AITC-induced increase in sEPSC frequency (TRPA1 [6]; 0.1 and 1 ng/ml): does-dependently blocked
- Motor function in the Rota-rod test (CD1 mice [11]): Neither did this treatment affect
- CFA-induced heat hyperalgesia (CD1 mice [12]): effectively reduced
- Duration of reduction of CFA-induced heat hyperalgesia and mechanical allodynia (CD1 mice [12]): > 3 h
- CFA-induced mechanical allodynia (CD1 mice [12]; data not shown): effectively reduced
- Capsaicin-induced nocifensive behaviors (CD1 mice [3]): significantly reduced
- Capsaicin-induced increase in sEPSC frequency (TRPV1 [4]; 0.1 and 1 ng/ml): does-dependently blocked
- CFA-induced increase in sEPSC amplitude [13]: abolished
- CFA-induced increase in sEPSC frequency [13]: abolished

SMILES: CC/C=C\C/C=C\C/C=C\C/C=C\C/C=C\C/C=C\CCC(=O)O [DHA, docosahexaenoic acid, reference compound]
- AITC-induced pain (CD1 mice [1]): but not AITC-induced pain
- Effect on TRPA1 currents (TRPA1 [2]): without affecting
- Capsaicin-induced pain (CD1 mice [3]): inhibited

Source: PMC3242808 (The Journal of neuroscience : the official journal of the …, 2011)
